Source: ChEMBL document CHEMBL5233277, “Oxidative Metabolism as a Modulator of Kratom's Biological Actions” (J Med Chem, 2021)
Activity calls are given as the source filed them. The rule behind the calls is not given here.

Columns and labels:
[1] = biological target: Mu-type opioid receptor (Mus musculus) (UniProt P42866); assay: Agonist activity at mouse MOR expressed in CHO cell membranes assessed as stimulation of [35S]-GTPgammaS binding by measuring maximal efficacy incubated for 60 mins by scintillation spectroscopy analysis relative DAMGO; settings: Membrane, filed as agonist
Chain of Mu-type opioid receptor (Mus musculus) (P42866 whole entry): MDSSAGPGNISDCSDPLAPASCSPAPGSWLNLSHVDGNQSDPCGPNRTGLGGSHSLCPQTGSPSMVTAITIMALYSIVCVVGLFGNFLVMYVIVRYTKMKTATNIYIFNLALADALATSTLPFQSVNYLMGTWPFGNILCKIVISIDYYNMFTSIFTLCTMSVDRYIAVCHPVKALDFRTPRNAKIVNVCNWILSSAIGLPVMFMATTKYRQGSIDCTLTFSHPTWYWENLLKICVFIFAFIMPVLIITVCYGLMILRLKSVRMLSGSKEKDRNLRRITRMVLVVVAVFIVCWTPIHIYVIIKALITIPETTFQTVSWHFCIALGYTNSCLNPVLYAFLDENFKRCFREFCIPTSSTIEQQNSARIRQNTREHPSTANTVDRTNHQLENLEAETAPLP
How it was run: (§1)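 CHO cell membranes stably expressing cloned mouse opioid receptors; agonist-stimulated [35S]GTPγS binding. […] Three independent experiments, each in triplicate.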

[2] = biological target: Kappa-type opioid receptor (Mus musculus) (UniProt P33534); assay: (§2) Agonist activity at mouse KOR expressed in CHO cell membranes assessed as stimulation of [35S]-GTPgammaS binding incubated for 60 mins by scintillation spectroscopy analysis; settings: Membrane
Chain of Kappa-type opioid receptor (Mus musculus) (P33534 whole entry): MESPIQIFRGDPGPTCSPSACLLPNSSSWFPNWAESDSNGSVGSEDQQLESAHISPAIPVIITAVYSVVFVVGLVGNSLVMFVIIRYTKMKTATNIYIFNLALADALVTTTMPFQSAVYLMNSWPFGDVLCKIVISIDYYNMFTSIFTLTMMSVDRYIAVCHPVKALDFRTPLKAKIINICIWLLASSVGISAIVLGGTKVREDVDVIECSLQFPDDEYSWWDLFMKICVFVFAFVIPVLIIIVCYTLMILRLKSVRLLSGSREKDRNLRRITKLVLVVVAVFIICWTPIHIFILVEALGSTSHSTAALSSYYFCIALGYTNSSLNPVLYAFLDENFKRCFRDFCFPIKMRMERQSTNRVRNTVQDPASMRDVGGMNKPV
How it was run: (§3)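 CHO cell membranes stably expressing cloned mouse opioid receptors; agonist-stimulated [35S]GTPγS binding. Three independent experiments, each in triplicate.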

Mus musculus [3] = assay: Antinociceptive activity in sc dosed 129Sv6 mouse model assessed as peak effect measured at 15 mins by radiant heat tail flick assay; assay type: functional; settings: 129Sv6, 0.25 h
Mus musculus [4] = assay: Antinociceptive activity in po dosed C57BL/6J mouse model assessed as peak effect measured at 20 mins by radiant heat tail flick assay; assay type: functional
[5] = Drug concentration in C57BL/6J mouse plasma at 1 mg/kg, sc measured after 20 mins by LC-MS/MS analysis; assay type: ADME, organism-based
[6] = Drug concentration in C57BL/6J mouse brain at 1 mg/kg, sc measured after 20 mins by LC-MS/MS analysis; assay type: ADME, organism-based; settings: read-out: Ct
Mus musculus [7] = assay: Potency index, ratio of morphine ED50 to test compound ED50 for antinociceptive activity in po dosed C57BL/6J mouse model assessed as peak effect measured at 20 mins by radiant heat tail flick assay; assay type: functional
Mus musculus [8] = assay: Potency index, ratio of morphine ED50 to test compound ED50 for antinociceptive activity in po dosed 129Sv6 mouse model assessed as peak effect measured at 15 mins by radiant heat tail flick assay; assay type: functional; settings: 0.25 h
[9] = Toxicity in C57BL/6J mouse assessed as hyperlocomotion at 1 mg/kg, sc measured after 20 mins; assay type: organism-based; settings: in vivo
Mu-type opioid receptor [10] = biological target: T1, Mu-type opioid receptor (Mus musculus, UniProt P42866); assay: Displacement of [125]IBNtxA from mouse MOR stably expressed in CHO cell membranes incubated for 90 mins; design: species or system Membrane
T1 sequence (P42866 whole entry): as the sequence (P42866 whole entry) above
How it was run: (§4)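 MOR: 50 mM potassium phosphate with 5 mM MgSO4, 20 μg/mL protein. KOR and DOR: 50 mM potassium phosphate pH 7.0, 40 μg/mL protein. 25 °C, 90 min; glass-fiber filtration; levallorphan 8 μM defines nonspecific binding. Ki from IC50; at least three replicates.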

[11] = biological target: T2, Kappa-type opioid receptor (Mus musculus, UniProt P33534); assay: Displacement of [125]IBNtxA from mouse KOR stably expressed in CHO cell membranes incubated for 90 mins; design: species or system Membrane; how it was run: as §4
T2 sequence (P33534 whole entry): as the sequence (P33534 whole entry) above

[12] = biological target: T3, Delta-type opioid receptor (Mus musculus, UniProt P32300); assay: Displacement of [125]IBNtxA from mouse DOR stably expressed in CHO cell membranes incubated for 90 mins; design: species or system Membrane; how it was run: as §4
T3 sequence (P32300 whole entry): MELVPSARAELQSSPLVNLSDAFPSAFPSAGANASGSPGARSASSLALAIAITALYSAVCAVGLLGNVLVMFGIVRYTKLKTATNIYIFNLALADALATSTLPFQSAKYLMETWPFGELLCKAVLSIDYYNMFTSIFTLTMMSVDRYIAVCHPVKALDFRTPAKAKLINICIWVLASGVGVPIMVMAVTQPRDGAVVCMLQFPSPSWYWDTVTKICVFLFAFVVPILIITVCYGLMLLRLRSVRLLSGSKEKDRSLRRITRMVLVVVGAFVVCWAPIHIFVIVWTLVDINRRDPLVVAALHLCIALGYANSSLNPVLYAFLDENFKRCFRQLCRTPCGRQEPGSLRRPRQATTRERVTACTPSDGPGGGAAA

Mus musculus [13] = species on record: Mus musculus; assay: animal or person; settings: 129Sv6, po, 1 h
Mus musculus [14] = species on record: Mus musculus; assay: animal or person; settings: 129Sv6, 0.5 h
Mus musculus [15] = species on record: Mus musculus; assay: animal or person; settings: C57BL/6J, po, 0.5 h
Mu-type opioid receptor [16] = biological target: T1, Mu-type opioid receptor; assay: Agonist activity at mouse MOR expressed in CHO cell membranes assessed as stimulation of [35S]-GTPgammaS binding incubated for 60 mins by scintillation spectroscopy analysis; design: species or system Membrane; how it was run: as §3
[17] = biological target: T2, Kappa-type opioid receptor; assay: as §2; design: species or system Membrane; how it was run: as §3
[18] = biological target: Kappa-type opioid receptor (Mus musculus) (UniProt P33534); assay: Agonist activity at mouse KOR expressed in CHO cell membranes assessed as stimulation of [35S]-GTPgammaS binding by measuring maximal efficacy incubated for 60 mins by scintillation spectroscopy analysis relative to U50,488H; settings: Membrane, filed as agonist; how it was run: as §1
[19] = biological target: T3, Delta-type opioid receptor; assay: (§5) Antagonist activity at mouse DOR expressed in CHO cell membranes assessed as inhibition of DPDPE induced [35S]-GTPgammaS binding incubated for 60 mins by scintillation spectroscopy analysis; design: species or system Membrane
[20] = biological target: Mu-type opioid receptor (Mus musculus) (UniProt P42866); assay: Potency index, ratio of mitragynine Ki to test compound Ki for displacement of [125]IBNtxA from mouse MOR stably expressed in CHO cell membranes incubated for 90 mins; settings: Membrane
[21] = biological target: Mu-type opioid receptor (Mus musculus) (UniProt P42866); assay: Potency index, ratio of mitragynine EC50 to test compound EC50 for agonist activity at mouse MOR expressed in CHO cell membranes assessed as stimulation of [35S]-GTPgammaS binding incubated for 60 mins by scintillation spectroscopy analysis; settings: Membrane
[22] = Toxicity in C57BL/6J mouse assessed as conditioned place preference at 1 mg/kg, sc; assay type: organism-based; settings: in vivo
How it was run: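 C57BL/6J mice (n = 18–24) were habituated to a two-compartment apparatus for 3 h per day over 2 days, then given a 20 min pre-conditioning baseline test. Conditioning used 20 min sessions with drug at 1 mg/kg/d sc or saline. On test day mice explored freely for 20 min, and a difference score was calculated.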

[23] = biological target: Mu-type opioid receptor (Mus musculus) (UniProt P42866); assay: Partial agonist activity at mouse MOR expressed in CHO cell membranes assessed as stimulation of [35S]-GTPgammaS binding by measuring maximal efficacy incubated for 60 mins by scintillation spectroscopy analysis relative DAMGO; settings: Membrane, filed as partial agonist
How it was run: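 Membranes from CHO cells stably expressing mouse MOR were used in an agonist-stimulated [35S]GTPγS binding assay. […] Data are from three independent experiments, each run in triplicate.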

Mus musculus [24] = species on record: Mus musculus; assay: Antinociceptive activity in mouse; assay type: functional, organism-based
[25] = Toxicity in sc dosed C57BL/6J mouse assessed as lethality at 50 mg/kg, sc; assay type: organism-based; settings: in vivo, read-out: Activity
How it was run: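 Opioid-naïve C57BL/6J mice (n = 4) were given a single 50 mg/kg subcutaneous dose in DMSO/solutol/saline (1:1:8) and observed for lethality, reported as percent of animals dying.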

[26] = Toxicity in sc dosed 129Sv6 mouse assessed as lethality; assay type: organism-based; settings: in vivo
How it was run: (§6)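 Groups of mice (n = 6 per dose) received graded subcutaneous doses in DMSO/solutol/saline (1:1:8) and were scored for lethality. […] Strains were 129Sv6 for line 3 and CD1 for […], both purchased from Jackson Laboratories.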

[27] = Toxicity in sc dosed CD1 mouse assessed as lethality; assay type: organism-based; settings: in vivo; how it was run: as §6
[28] = Toxicity in MOR knock out C57BL/6J mouse at 50 mg/kg, sc in presence of norbinaltorphimine; assay type: organism-based; settings: in vivo
[29] = Toxicity in MOR knock out C57BL/6J mouse at 50 mg/kg, sc in presence of naltrindole; assay type: organism-based; settings: in vivo
[30] = Toxicity in C57BL/6J mouse at 50 mg/kg, sc in presence of norbinaltorphimine; assay type: organism-based; settings: in vivo
[31] = Toxicity in C57BL/6J mouse at 50 mg/kg, sc in presence of naltrindole; assay type: organism-based; settings: in vivo
[32] = Toxicity in CD1 mouse assessed as fatality at 10 ug, IT; settings: in vivo, other, dose 10 µg
[33] = Toxicity in 129Sv6 mouse assessed as fatality at 10 ug, IT; settings: in vivo, other, dose 10 µg
[34] = Drug concentration in C57BL/6J mouse brain at 30 mg/kg, po measured after 24 hrs by LC-MS/MS analysis; assay type: ADME, organism-based; settings: in vivo, BLD = below limit of detection
[35] = Drug concentration in C57BL/6J mouse plasma at 30 mg/kg, po measured after 24 hrs by LC-MS/MS analysis; assay type: ADME, organism-based; settings: in vivo, BLD = below limit of detection
[36] = biological target: Delta-type opioid receptor (Mus musculus) (UniProt P32300); assay: as §5; settings: Membrane
Chain of Delta-type opioid receptor (Mus musculus) (P32300 whole entry): as above

Row | SMILES | Emax [1] [%] | ED50 (Mus musculus [3]) [mg/kg] | Ki (Mu-type opioid receptor [10]) [µM] | Ki [11] [µM] | Ki [12] [µM] | EC50 (Mu-type opioid receptor [16]) [µM] | EC50 [17] [µM] | Emax [18] [%] | other results
1 | CC[C@H]1CN2CCc3c([nH]c4cccc(OC)c34)[C@@H]2C[C@@H]1/C(=C\OC)C(=O)OC | 43 |  |  |  |  |  |  |  | Activity [2]: inactive
2 | CO/C=C(/C(=O)OC)[C@@H]1CCN2CC[C@]3(Nc4cccc(OC)c4C3=O)[C@@H]2C1 |  | 0.3 |  |  |  |  |  |  | ED50 (Mus musculus [4]): 0.26 mg/kg; concentration at 20 min [5]: 410 nM; concentration at 20 min [6]: 70 nM; Ratio ED50 (Mus musculus [7]): 2; Ratio ED50 (Mus musculus [8]): 2; Activity [9]: Non-Toxic
3 | CC[C@@H]1C[N+]2([O-])CCc3c([nH]c4cccc(OC)c34)[C@@H]2C[C@@H]1/C(=C\OC)C(=O)OC (stereo not given in full) |  |  | 6.9 | 7.18 | 4.14 |  |  |  | 
4 | CN1CC[C@]23c4c5ccc(O)c4O[C@H]2[C@@H](O)C=C[C@H]3[C@H]1C5 [MORPHINE] |  | 0.68 |  |  |  |  |  |  | ED50 (Mus musculus [13]): 3.3 mg/kg; ED50 (Mus musculus [14]): 0.7 mg/kg; ED50 (Mus musculus [15]): 4.73 mg/kg
5 | C=C[C@H]1CN2CCc3c([nH]c4cccc(OC)c34)[C@@H]2C[C@@H]1/C(=C\OC)C(=O)OC | 54 | > 100 | 0.666 | 0.883 | 3.39 | 9.38 | 3.59 | 57 | IC50 [19]: > 10 µM
6 | CC[C@@H]1CN2CC[C@@]3(O)C(=Nc4cccc(OC)c43)[C@@H]2C[C@@H]1/C(=C\OC)C(=O)OC |  | 0.2 |  |  |  |  |  |  | ED50 (Mus musculus [4]): 0.3 mg/kg; Ratio Ki [20]: 6; Ratio EC50 [21]: 4; concentration at 20 min [5]: 270 nM; concentration at 20 min [6]: 450 nM; Ratio ED50 (Mus musculus [7]): 3; Ratio ED50 (Mus musculus [8]): 3; Activity [9]: Non-Toxic; Activity [22]: Toxic
7 | CC[C@@H]1CN2CCc3c([nH]c4cccc(OC)c34)[C@H]2C[C@@H]1/C(=C\OC)C(=O)OC |  | > 100 |  |  |  |  |  | 58 | Emax [23]: 45%
8 | CC[C@@H]1C[N+]2=C(C[C@@H]1/C(=C\OC)C(=O)OC)c1[nH]c3cccc(OC)c3c1CC2 |  | > 100 | 0.0341 | 0.125 | 0.0491 | 0.0675 | 0.166 | 64 | IC50 [19]: 1.1 µM; Activity (Mus musculus [24]): inactive; mortality [25]: 100%; LD50 [26]: 48.4 mg/kg; LD50 [27]: 74 mg/kg; Activity [28]: Toxic; Activity [29]: Toxic; Activity [30]: Toxic; Activity [31]: Toxic; Activity [32]: Toxic; Activity [33]: Toxic; Ct [34]: Bld; Cp [35]: Bld
9 | CC[C@@H]1CN2CCc3c([nH]c4cccc(O)c34)[C@@H]2C[C@@H]1/C(=C\OC)C(=O)OC | 62 | > 100 | 0.216 | 1.18 | 1.88 |  | 0.858 | 87 | inhibition [36]: inactive
10 | CC[C@@H]1CN2CCc3c([nH]c4cccc(O[C@@H]5O[C@H](C(=O)O)[C@@H](O)[C@H](O)[C@H]5O)c34)[C@@H]2C[C@@H]1/C(=C\OC)C(=O)OC | 102 | > 30 | 1.67 | 1.27 | 3.24 | 5.78 | 1.14 | 98 | inhibition [36]: inactive
